Laboratory results published in ChEMBL document CHEMBL1287672, “Synthesis of new 4-aminoquinolines and quinoline-acridine hybrids as antimalarial agents” (2010).
Values after ≈ are worked out from the molar mass of the structure shown. Active and inactive are the calls of the source. The calls are words filed in the database; no cut-off is given here.

How the values were obtained:
Plasmodium falciparum = test: Antimalarial activity against Plasmodium falciparum NF 54 assessed as inhibition of maturation into schizont stage after 36 to 40 hrs; assay type: functional
How it was run: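 Synchronous ring-stage NF-54 parasites (5% D-sorbitol synchronization) in RPMI-1640 with 25 mM HEPES, 1% D-glucose, 0.23% sodium bicarbonate and 10% heat-inactivated human serum. Start at 1% parasitemia, 3% hematocrit. Compounds tested in duplicate wells, 37 °C, candle jar, 36–40 h. Giemsa-stained smears read by microscopy. MIC is the lowest tested concentration blocking full maturation to schizonts. Chloroquine reference.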

Plasmodium yoelii [1] = test: Antimalarial activity against chloroquine-resistant Plasmodium yoelii infected in Swiss mice (Mus musculus) assessed as mice (Mus musculus) survival at 50 mg/kg, intraperitoneal for 4 days relative to control; assay type: functional, organism-based; parameters: dose 50 mg/kg
How it was run: (§1)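 Swiss mice were inoculated with 1 × 10^6 P. yoelii N-67 parasitized RBC on day 0. Groups of five were dosed once daily on days 0–3 with compound as an aqueous suspension with a few drops of Tween 80. Intraperitoneal doses were given in 0.2 mL and oral doses in 0.1 mL. The read-out was the number of mice alive on day 28.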

Plasmodium yoelii [2] = test: Antimalarial activity against chloroquine-resistant Plasmodium yoelii infected in Swiss mice (Mus musculus) assessed as suppression of parasitaemia at 50 mg/kg, intraperitoneal for 4 days relative to control; assay type: functional
How it was run: (§2)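 Swiss mice were infected on day 0 with 1 × 10^6 RBC parasitized by P. yoelii N-67. Five mice per group were dosed once daily on days 0–3 with a Tween 80 aqueous suspension, given ip in 0.2 mL or orally in 0.1 mL. Parasitemia was read from thin Giemsa smears on day 4. Suppression was calculated from group means as [(C − T)/C] × 100 against untreated controls.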

Plasmodium yoelii [3] = test: Antimalarial activity against chloroquine-resistant Plasmodium yoelii infected in Swiss mice (Mus musculus) assessed as suppression of parasitaemia at 25 mg/kg, intraperitoneal for 4 days relative to control; assay type: functional; how it was run: as §2
Plasmodium yoelii [4] = test: Antimalarial activity against chloroquine-resistant Plasmodium yoelii infected in Swiss mice (Mus musculus) assessed as suppression of parasitaemia at 100 mg/kg, peroral for 4 days relative to control; assay type: functional; conditions: route oral; how it was run: as §2
Plasmodium yoelii [5] = test: Antimalarial activity against chloroquine-resistant Plasmodium yoelii infected in Swiss mice (Mus musculus) assessed as mice (Mus musculus) survival at 100 mg/kg, peroral for 4 days relative to control; assay type: functional, organism-based; parameters: dose 100 mg/kg; how it was run: as §1
Plasmodium yoelii [6] = test: Antimalarial activity against chloroquine-resistant Plasmodium yoelii infected in Swiss mice (Mus musculus) assessed as mice (Mus musculus) survival at 25 mg/kg, intraperitoneal for 4 days relative to control; assay type: functional, organism-based; parameters: dose 25 mg/kg; how it was run: as §1

| Structure (SMILES) | MIC (Plasmodium falciparum) [mg/L] | other results |
| --- | --- | --- |
| CCN(CC)CCCC(C)Nc1ccnc2cc(Cl)ccc12 (configuration not stated) [CHLOROQUINE] | 0.125 (≈ 0.391 µM) | – |
| O=[N+]([O-])c1cccnc1N1CCN(CCNc2ccnc3cc(Cl)ccc23)CC1 | 10 (≈ 24.2 µM) | – |
| Cc1ccc([N+](=O)[O-])c(N2CCN(CCNc3ccnc4cc(Cl)ccc34)CC2)c1 | 10 (≈ 23.5 µM) | – |
| COc1ccc2nc3cc(Cl)ccc3c(Nc3ccc(Nc4ccnc5cc(Cl)ccc45)cc3)c2c1 | 0.5 (≈ 0.978 µM) | – |
| N#CC1(c2ccccc2)CCN(CCNc2ccnc3cc(Cl)ccc23)CC1 | 10 (≈ 25.6 µM) | – |
| Clc1ccc2c(NCCN3CCN(c4ccccn4)CC3)ccnc2c1 | 10 (≈ 27.2 µM) | – |
| COc1ccc2nc3cc(Cl)ccc3c(Nc3cccc(Nc4ccnc5cc(Cl)ccc45)c3)c2c1 | 0.25 (≈ 0.489 µM) | Activity (Plasmodium yoelii [1]): inactive; Activity (Plasmodium yoelii [2]): 100% |
| Clc1ccc2c(NCCN3CCc4ccccc4C3)ccnc2c1 | 2 (≈ 5.92 µM) | – |
| COc1ccc2nc3cc(Cl)ccc3c(NCCCN3CCN(c4ccnc5cc(Cl)ccc45)CC3)c2c1 | 1 (≈ 1.83 µM) | – |
| COc1ccc2nc3cc(Cl)ccc3c(NCCN3CCN(c4ccnc5cc(Cl)ccc45)CC3)c2c1 | 1 (≈ 1.88 µM) | – |
| O=[N+]([O-])c1cccnc1N1CCN(CCCNc2ccnc3cc(Cl)ccc23)CC1 | 10 (≈ 23.4 µM) | – |
| Clc1ccc2c(NCCCN3CCc4ccccc4C3)ccnc2c1 | 0.031 (≈ 0.0881 µM) | Activity (Plasmodium yoelii [1]): inactive; Activity (Plasmodium yoelii [2]): 100% |
| Cc1ccc([N+](=O)[O-])c(N2CCN(CCCNc3ccnc4cc(Cl)ccc34)CC2)c1 | 10 (≈ 22.7 µM) | – |
| O=[N+]([O-])c1ccccc1N1CCN(CCCNc2ccnc3cc(Cl)ccc23)CC1 | 10 (≈ 23.5 µM) | – |
| N#CC1(c2ccccc2)CCN(CCCNc2ccnc3cc(Cl)ccc23)CC1 | 2 (≈ 4.94 µM) | – |
| Clc1ccc2c(NCCCN3CCN(c4ccccn4)CC3)ccnc2c1 | 0.125 (≈ 0.327 µM) | Activity (Plasmodium yoelii [3]): 100%; Activity (Plasmodium yoelii [4]): 100%; Activity (Plasmodium yoelii [1]): Active; Activity (Plasmodium yoelii [2]): 100%; Activity (Plasmodium yoelii [5]): Active; Activity (Plasmodium yoelii [6]): Active |
| O=[N+]([O-])c1ccccc1N1CCN(CCNc2ccnc3cc(Cl)ccc23)CC1 | 10 (≈ 24.3 µM) | – |
